Experimental data from ChEMBL document CHEMBL1127621, “Electron-deficient DNA-intercalating agents as antitumor drugs: aza analogues of the experimental clinical agent N-[2-(dimethylamino)ethyl]acridine-4-carboxamide” (J Med Chem, 1994).
Calls of active or inactive are those of the source. The rule behind the calls is not given here.

Tests used:
P388 = assay: Inhibition of P388 leukemia cells growth in culture; type: functional, cell-based; conditions: Mus musculus
In short: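 P388 leukemia cells in exponential growth were exposed to drug for 70 h. IC50 is the micromolar concentration that reduces cell growth to 50% of control values.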

Nucleic Acid = assay: Inhibitory concentration against ethidium bromide binding to [poly(dA-dT)] [poly(dA-dT)]; type: nucleic-acid assay
In short: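 Fluorometric ethidium displacement using poly[d(A-T)]. C50 is the micromolar ligand concentration that displaces 50% of previously bound ethidium. For intercalators it is inversely proportional to the ligand–DNA association constant.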

Mus musculus [1] = assay: Optimal dose required to inhibit P388 leukemia cells when administered intraperitoneally in mice; type: functional
In short: (§1)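 Mice were inoculated ip with 10^6 P388 leukemia cells. Drug was given ip on days 1, 5 and 9 in 0.1 mL of 30% v/v EtOH-water, with dose in mg/kg/day. Optimal dose was determined, and ILS is the % lifespan increase over tumor-bearing controls at that dose.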

Mus musculus [2] = assay: Percentage increase in lifespan of P388 tumor-bearing mice compared with tumor-bearing controls at optimal dose of 65 mg/kg/day; NA= Not active; type: functional, organism-based; in short: as §1
Mus musculus [3] = assay: Percentage increase in lifespan of P388 tumor-bearing mice compared with tumor-bearing controls at optimal dose of 65 mg/kg/day; type: functional
Mus musculus [4] = assay: Percentage increase in lifespan of P388 tumor-bearing mice compared with tumor-bearing controls at optimal dose of 65 mg/kg/day; NA=Not active; type: functional, organism-based; in short: as §1
Mus musculus [5] = assay: Percentage increase in lifespan of P388 tumor-bearing mice compared with tumor-bearing controls at optimal dose of 150 mg/kg/day; NA = Not active; type: functional, organism-based; in short: as §1

| IC50 (P388) [µM] | C50 (Nucleic Acid) [µM] | Compound | OD (Mus musculus [1]) [mg/kg/day] | ILS (Mus musculus [2]) | ILS at 65 mg/kg/day (Mus musculus [3]) [%] | ILS (Mus musculus [4]) | ILS (Mus musculus [5]) |
| --- | --- | --- | --- | --- | --- | --- | --- |
| > 40 | 18.5 | CN(C)CCNC(=O)c1cccc2c(O)c3ccncc3nc12 | – | – | – | – | – |
| > 40 | 9.6 | Oc1c2cccc(/C=N\NC3=NCCN3)c2nc2cccnc12 | – | – | – | – | – |
| 3.3 | 5.4 | C(=N/NC1=NCCN1)/c1cccc2cc3ncccc3nc12 | 45 | inactive | – | – | – |
| 1.3 | 11 | CN(C)CCNC(=O)c1cc([N+](=O)[O-])cc2c(O)c3cccnc3nc12 | – | – | – | – | – |
| 12 | 5 | C(=N/NC1=NCCN1)/c1cccc2cc3cccnc3nc12 | – | – | – | – | – |
| 0.085 | 3.1 | CN(C)CCNC(=O)c1ccc([N+](=O)[O-])c2cc3ncccc3nc12 | 45 | inactive | – | – | – |
| 1.2 | 4.1 | CN(C)CCNC(=O)c1cccc2c(O)c3ccc([N+](=O)[O-])cc3nc12 | 65 | inactive | – | – | – |
| 5 | 4.4 | CN(C)CCNC(=O)c1ccc([N+](=O)[O-])c2cc3cnccc3nc12 | – | – | – | – | – |
| 0.15 | 2.1 | CN(C)CCNC(=O)c1ccc([N+](=O)[O-])c2cc3cccnc3nc12 | 20 | inactive | – | – | – |
| 22 | 4 | Oc1c2cccnc2nc2c(/C=N\NC3=NCCN3)cccc12 | – | – | – | – | – |
| 3.5 | 5.9 | CN(C)CCNC(=O)c1cccc2c(O)c3cc([N+](=O)[O-])ccc3nc12 | – | – | – | – | – |
| 8.3 | 4.6 | CN(C)CCNC(=O)c1cccc2cc3ccncc3nc12 | – | – | – | – | – |
| 0.49 | 7.6 | CN(C)CCNC(=O)c1cccc2cc3cccnc3nc12 | – | – | – | inactive | – |
| 1 | 6.2 | CN(C)CCNC(=O)c1ccc([N+](=O)[O-])c2c(O)c3cnccc3nc12 | – | – | – | – | – |
| 1.7 | 15 | CN(C)CCNC(=O)c1cccc2c(=O)c3ccccc3[nH]c12 | – | – | – | – | inactive |
| > 40 | 7.3 | C[N+](C)(C)CC(=O)N/N=C\c1cccc2c(O)c3cccnc3nc12 | – | – | – | – | – |
| > 40 | – | CN(C)CCNC(=O)c1cccc2c(O)c3cnccc3nc12 | – | – | – | – | – |
| 12.3 | 6.6 | C(=N/NC1=NCCN1)/c1cccc2cc3cnccc3nc12 | – | – | – | – | – |
| 5.5 | 27.7 | CN(C)CCNC(=O)c1cccc2c(O)c3cccnc3nc12 | – | – | – | – | inactive |
| > 40 | 10.7 | CN(C)CCn1c(=O)c2cccc3c(=O)c4ccncc4n(c1=O)c32 | – | – | – | – | – |
| 0.91 | 4.5 | CN(C)CCNC(=O)c1cc([N+](=O)[O-])cc2c(O)c3ccccc3nc12 | 45 | inactive | – | – | – |
| 25 | 5.9 | C(=N/NC1=NCCN1)/c1cccc2cc3ccncc3nc12 | – | – | – | – | – |
| 1.65 | 11.1 | C[N+](C)(C)CC(=O)N/N=C\c1cccc2cc3cccnc3nc12 | 65 | inactive | – | – | – |
| 0.55 | 23 | CN(C)CCNC(=O)C1=CC=C([N+](=O)[O-])C2C(=O)c3ccccc3N=C12 (stereo unspecified) | – | – | – | – | – |

| Compound | IC50 (P388) [µM] | C50 (Nucleic Acid) [µM] | OD (Mus musculus [1]) [mg/kg/day] | ILS (Mus musculus [2]) | ILS at 65 mg/kg/day (Mus musculus [3]) [%] | ILS (Mus musculus [4]) | ILS (Mus musculus [5]) |
| --- | --- | --- | --- | --- | --- | --- | --- |
| CN(C)CCNC(=O)c1cccc2cc3ccccc3nc12 | 0.11 | 5 | – | – | 91 | – | – |
| CN(C)CCNC(=O)c1cccc2c(O)c3cccc([N+](=O)[O-])c3nc12 | 0.083 | 2.4 | 45 | – | 65 | – | – |
| CN(C)CCNC(=O)c1ccc([N+](=O)[O-])c2c(O)c3cccnc3nc12 | 0.018 | 10.4 | 65 | – | 31 | – | – |
| CN(C)CCNC(=O)c1cccc2cc3ncccc3nc12 | 4.4 | 11.1 | – | – | 48 | – | – |
